Compound activity (PubChem BioAssay)
Rpn11 inh: blocks the human proteasome subunit Rpn11 | O00487 | human 26S proteasome, Ub4-pepOG fluorescence polarization; 20S core pre-blocked with epoxomicin | calls only at 20 µM | hit rate 0.59% among 360,000 | AID 588493;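 active means inhibition at 20 µM, scaled to each plate's controls, above about 33%, limit read from the data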
Target sequence (O00487 whole entry, looked up): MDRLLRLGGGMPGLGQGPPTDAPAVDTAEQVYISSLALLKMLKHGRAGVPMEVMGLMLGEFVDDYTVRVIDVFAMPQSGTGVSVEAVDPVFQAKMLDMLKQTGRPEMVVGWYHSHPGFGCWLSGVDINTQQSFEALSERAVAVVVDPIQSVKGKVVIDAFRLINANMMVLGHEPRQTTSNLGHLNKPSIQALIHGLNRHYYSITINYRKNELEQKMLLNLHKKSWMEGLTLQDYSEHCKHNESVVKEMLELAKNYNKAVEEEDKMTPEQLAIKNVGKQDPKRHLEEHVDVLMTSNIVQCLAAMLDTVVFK
UBC9 SUMO inh: inhibitors of human SUMOylation (UBC9) | P63279 | HTRF SUMOylation assay, SAE1/SAE2 + UBC9, in vitro | inhibition, % at 35 µM | hit rate 0.36% among 290,000; in the data active means inhibition above about 50%, passing the limit was not always enough
TPT1 inh: C. albicans TPT1 enzyme inhibition; inhibition, % at 5 µM; hit rate 0.81% among 300,000; AID 1962; recombinant caTPT1, FP RNA substrate dephosphorylation;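 active means inhibition above the mean of all tested compounds plus 3 SD, set per screening campaign, cut at about 24% in these data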;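 further: plate controls were DMSO alone for no effect and ferristatin control at 100 nM for full effect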
SENP1 inh: SENP1 (human) catalytic domain inhibition. Q9P0U3. recombinant SENP1 catalytic domain, CyPet-SUMO1-YPet FRET cleavage. inhibition, % at 10 µM. hit rate 0.21% among 360,000. AID 624204;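 active means inhibition at least 30% at 10 µM, raw YFP signal under a set limit, fluorescence ratio 0.5 to 1.5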;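 further: 0% = enzyme with DMSO and 100% = no enzyme wells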
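Test system: human SENP1 catalytic domain; medium: Tris pH 8 buffer plus EDTA, NaCl, BME, BSA, NP40, catalase; incubation: 50 min reaction at room temperature; technique: FRET, CFP and YFP emission; controls: no-enzyme low control and enzyme-plus-DMSO high control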
CSN deneddyl inh: inhibitors of human CSN-mediated cullin deneddylation. Purified CSN, SCF-Nedd8-OG deneddylation, fluorescence polarization. inhibition, % at 12.5 µM. hit rate 0.38% among 360,000;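 active means pattern-corrected inhibition above about 35%, with an unprinted fluorescence ratio check between 0.5 and 1.5, limit read from the data, passing the limit was not always enough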;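 further: 0% = enzyme with substrate and 100% = substrate without enzyme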
Target sequence (Q92905 whole entry, looked up, one chain of several): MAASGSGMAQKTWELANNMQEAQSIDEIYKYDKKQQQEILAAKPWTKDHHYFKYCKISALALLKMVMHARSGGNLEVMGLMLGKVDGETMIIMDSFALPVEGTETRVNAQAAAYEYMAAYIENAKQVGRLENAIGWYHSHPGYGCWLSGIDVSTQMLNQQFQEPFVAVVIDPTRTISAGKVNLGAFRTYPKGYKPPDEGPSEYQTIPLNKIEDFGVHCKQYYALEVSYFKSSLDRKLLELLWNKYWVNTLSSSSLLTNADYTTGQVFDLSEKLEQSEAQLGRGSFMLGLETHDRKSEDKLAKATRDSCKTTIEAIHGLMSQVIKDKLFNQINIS
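Detection – fluorescence polarization · System – HEK293T-derived human Csn5 enzyme · Controls – substrate-only high control, full reaction low control · Timing – 90 min, room temperature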
HNF4A DNA FP: change in binding of human HNF4 alpha to DNA; hit rate 0.3% among 360,000; HNF4a-FITC DNA binding, fluorescence polarization, 1 h; activity change, % at 10 µM; P41235; in the data active means activity change above about 30%, passing the limit was not always enough
CSN5 deneddyl: Csn5 (human) deneddylation inhibition, single-concentration validation | shares compounds with CSN deneddyl inh | Csn5 deneddylation of SCF-Nedd8OG, fluorescence polarization, 90 min | inhibition, % at 16.6 µM | hit rate 62% among 540 | AID 720654; in the data active means inhibition above about 50%;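 further: 0% = DMSO with enzyme and 100% = no enzyme wells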
MMP-2 counter: blocks human MMP-2 in a CSN deneddylation counter-screen; shares compounds with CSN deneddyl inh; recombinant MMP-2, FRET substrate fluorescence, 60 min; inhibition, % at 16.6 µM; hit rate 33% among 540; AID 720655;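 active means corrected plate-normalized z-score of 5 or more, or -5 or less, or inhibition of 15% or more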;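 further: plate controls were DMSO wells with enzyme for no effect and buffer wells lacking MMP-2 for full effect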
Thrombin cntr: blocks bovine thrombin in a CSN deneddylation counter-screen. bovine thrombin cleavage of Ub4-pepOG, fluorescence polarization. hit rate 49% among 540. shares compounds with CSN deneddyl inh. inhibition, % at 16.6 µM;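 active means inhibition at or above a set limit, with a fluorescence interference ratio between 0.5 and a set maximum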
* = called active by the depositor; i = inactive; x = no result given; + = active, no number; ! = not confirmed by another sample. An excerpt weighted towards active compounds, which were near 1.8% of everything screened.

SMILES	Rpn11 inh	UBC9 SUMO inh	TPT1 inh	SENP1 inh	CSN deneddyl inh	HNF4A DNA FP	CSN5 deneddyl	MMP-2 counter	Thrombin cntr
COC(=O)c1ccc(NS(=O)(=O)c2cc3c4c(c2)CCC(=O)N4CCC3)cc1	i	x	0	0	3	-1	x	x	x
O=C(CCNS(=O)(=O)c1ccccc1)NNC(=O)COc1ccc(Cl)cc1	i	x	x	2	0	-1	x	x	x
N#Cc1c(NC(=O)CSc2ncnc3sccc23)oc(-c2ccco2)c1-c1ccco1	i	x	23	-5	51*	3	64*	9	7
CCOc1ccc(/C=C/C2=Cc3c(sc(NC(=O)CSc4n[nH]c(N)n4)c3C#N)C(C)(C)C2)cc1	x	0	57*	-24	44*	42*	72*	7	35*
CC(=C/c1ccccc1)/C=N/NC(=O)c1nnn(-c2nonc2N)c1CN1CCC(C)CC1	i	-6	2	0	-4	1	x	x	x
O=C1C(=O)c2cccnc2-c2ncccc21	i	x	x	29*	59*	0	5	-1	-32
Cc1cc(/C=N/NC(=O)C(O)(c2ccccc2)c2ccccc2)c(C)n1-c1cccc(C(=O)O)c1	i	15	15	-10	41*	-6	59*	8	7
CCCCOC(=O)c1ccc(OC(=O)N2CCOCC2)cc1	i	7	-1	1	-6	-2	x	x	x
O=c1c2c3c(sc2[nH]c(=S)n1Cc1ccco1)CCC3	i	41	3	-3	45*	-12	92*	34*	-2
O=C(O)C(Cc1ccccc1)N1C(=O)/C(=C/c2ccccc2)SC1=S (stereo not given)	i	16	-2	1	0	0	x	x	x
O=C(CSc1nc(-c2ccccc2)cc(C(F)(F)F)n1)NCCN1CCOCC1	i	8	-2	1	-7	5	x	x	x
O=c1c2ccccc2c(/C=N/n2cnnc2)c(O)n1-c1ccccc1	i	18	15	-23	6	0	x	x	x
CC1(C)CC[C@]2(C(=O)n3ccnc3)CC[C@]3(C)[C@H](C(=O)C=C4[C@@]5(C)C=C(C#N)C(=O)C(C)(C)[C@@H]5CC[C@]43C)[C@@H]2C1	i	x	x	2	39*	-19	56*	0	8
Cc1ccccc1C(=O)NCCNC(=O)c1ccccn1	i	6	-4	0	2	3	x	x	x
CCOC(=O)Cn1nc(-c2ccccc2)c2cnc3ccc(C)cc3c21	i	24	0	-3	7	-3	x	x	x
N#CC(C#N)=C(N)/C(C#N)=C/c1cc(O)c(O)c(O)c1	x	x	22	7	122*	28	11	9	57*
N=C1/C(=C\c2ccc(SCc3ccco3)o2)C(=O)N=C2SC=NN12	i	x	10	-18	105*	17	60*	3	26*
COC(=O)c1ccc2c(c1)C(C)(C)C(/C=C/c1ccccc1O)=[N+]2C	x	-2	19	-2	44*	37*	68*	-12	30*
CCCc1nc2c(=O)n(C)c(=O)nc-2n(C)n1	i	98*	x	34*	76*	157*	-10	5	-28
COc1cc(N)c(C(=O)c2nccc3cc(OC)c(OC)cc23)cc1OC	i	6	-2	2	2	-1	x	x	x
CCCCn1c(NS(=O)(=O)c2ccc(C)cc2)c(S(=O)(=O)c2ccccc2)c2nc3ccccc3nc21	i	100*	2	-33	69*	-4	101*	5	-34
O=[N+]([O-])c1ccc(/C=[N+](\[O-])CCO)o1	i	24	-7	-1	-3	1	x	x	x
COC(=O)/C(=N/Nc1ccccc1Cl)Sc1nnc(C(O)c2ccccc2)n1-c1ccccc1 (stereo not given)	i	1	-1	0	6	-1	x	x	x
COc1cc(/C=N/N2C(=O)CSC2=S)cc(Br)c1O	x	34	x	10	118*	76*	-52	24*	88*
COc1ccc(OC)c(N2C(=O)[C@@H]3C(c4ccccc4Cl)=NO[C@@H]3C2=O)c1	i	17	7	0	40*	-36	69*	12	7
SMILES	Rpn11 inh	UBC9 SUMO inh	TPT1 inh	SENP1 inh	CSN deneddyl inh	HNF4A DNA FP	CSN5 deneddyl	MMP-2 counter	Thrombin cntr
Cc1cc(OCCCn2ccnc2)cc(C(C)C)c1	i	8	-1	1	-8	-2	x	x	x
O=C1/C(=C/c2ccc(O)c(O)c2)SC(=S)N1Nc1ccccc1	x	34	x	36*	54*	28	47	18*	54*
N#C/C(=C/c1ccc(O)c(O)c1)c1nc2ccccc2[nH]1	x	-12	21	-25	124*	10	+	-1	55*
COc1ccc2nc(-n3c(C)ccc3C)sc2c1	i	16	-1	-6	4	4	x	x	x
O=C(CSc1nnc(-c2cccc(Cl)c2)o1)Nc1ccc2c(c1)OCCO2	i	16	-4	-1	-1	-1	x	x	x
O=C(Cc1ccc(Cl)cc1)NCCS(=O)(=O)N1CCN(c2ccccc2)CC1	i	x	1	1	-1	1	x	x	x
Cc1ccc(S(=O)(=O)Cc2ccc(C(=O)O)o2)cc1	i	13	2	0	35*	-24	64*	22*	6
O=C(CN1CCCC1)Nc1c(C(=O)C2CC2)oc2ccccc12	i	18	-2	-1	-2	0	x	x	x
CCC1CCCCN1CCCNC(=O)CNC(=O)c1nn(-c2ccc(OC)cc2)c(=O)c2ccccc12 (stereo not given)	i	4	-3	-2	0	-1	x	x	x
COc1ccc(OC)c(C(=O)c2c(C)oc3cc(Br)c(O)c(CN(C)C)c23)c1	i	x	1	0	-3	-1	x	x	x
CCN1/C(=C/C(C)=C/c2sc3ccccc3[n+]2CC)Sc2ccccc21	+	12	-41	-32	77*	197*	22	50*!	113*
CC(C(=O)O)N(C(=O)c1ccccc1)c1ccc(F)cc1 (stereo not given)	i	-4	0	3	-1	4	x	x	x
CNc1ccc(Br)cc(C(=O)/C=C/c2ccc3c(c2)OCO3)c1=O	i	23	18	17	44*	-9	71*	-1	20*
CCCc1cc(=O)oc2c3c(cc(OCC(=O)NCCCn4ccnc4)c12)OC(C)(C)CC3	i	39	-2	1	5	-1	x	x	x
Cc1csc(NC(=O)c2ccc(=O)[nH]c2)n1	i	29	-2	-5	0	-5	x	x	x
O=C(O)CSc1cc(C(=O)c2ccccc2O)cn2c(=O)c3c4c(sc3nc12)CCCC4	i	50*	x	-38	43*	-31	31	42*	-21
O=C(O)c1ccc(-n2cccc2/C=C2/SC(=O)N(CC(=O)N3CCCC3)C2=O)cc1	i	41	4	-6	43*	-55	x	31*	11
